The source of these data is ChEMBL document CHEMBL4190293, “Anti-inflammatory Meroterpenoids from Baeckea frutescens” (J Nat Prod, 2017).

pIC50: −log10 of the molar value. Activity calls are given as the source filed them. The calls are words filed in the database; no cut-off is given here.

By pIC50 is commonly meant the negative decadic logarithm of the IC50, by convention in mol/L.

For assay [1], the system named is RAW264.7. Kind of assay: Antiinflammatory activity in mouse RAW264.7 cells assessed as inhibition of LPS-stimulated nitric oxide production pretreated for 2 hrs followed by LPS-stimulation measured after 20 hrs by Griess assay. The class given is functional, cell-based. The method in brief: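 Murine RAW 264.7 macrophages in DMEM with 10% FBS, seeded at 1 × 10^5 cells/well and grown 12 h. Pretreated with compound for 2 h, then given LPS (1 μg/mL) for 20 h; L-NMMA as positive control. Supernatant nitrite mixed 1:1 with Griess reagent, 10 min at room temperature, absorbance read at 540 nm. IC50 from three independent replicates. Viability checked by Alamar Blue after 20 h.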
Background: Nitrite, measured by Griess reagent, commonly stands in for NO production.

For assay [2], the system named is RAW264.7. Kind of assay: Antiinflammatory activity in mouse RAW264.7 cells assessed as inhibition of LPS-stimulated IL-6 expression at 0.2 to 0.8 uM pretreated for 2 hrs followed by LPS-stimulation measured after 18 hrs by ELISA. The class given is functional, cell-based. The method in brief:
(§1)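 RAW 264.7 cells seeded at 1 × 10^6 cells/well in serum-free DMEM for 12 h. Cells pretreated with test compound at 0.2, 0.4 or 0.8 μM for 2 h, then stimulated with LPS (1 μg/mL) for 18 h. TNF-α and IL-6 in the culture supernatant measured by ELISA kit. Mean ± SD of three independent experiments; one-way ANOVA with Dunnett's post hoc test.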

In assay [3] the test system is RAW264.7. Kind of assay: Antiinflammatory activity in mouse RAW264.7 cells assessed as inhibition of LPS-stimulated TNFalpha expression pretreated for 2 hrs followed by LPS-stimulation measured after 18 hrs by ELISA. The class given is functional, cell-based. Put shortly: as §1
The target of assay [4] is Transcription factor p65 (Mus musculus) (UniProt Q04207). The experiment in a line: Inhibition of NF-kappaB p65 nuclear translocation in LPS-stimulated mouse RAW264.7 cells pretreated for 2 hrs followed by LPS-stimulation measured after 16 hrs by Western blot analysis. The class given is cell-based. Put shortly:
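RAW 264.7 cells exposed to compound at 0.2, 0.4 or 0.8 μM for 2 h, then given 1 μg/mL LPS, or left unstimulated, for 16 h. Lysates made in RIPA buffer, protein quantified by BCA, run on 10% SDS-PAGE and transferred to PVDF. Blots probed for NF-κB p65 with lamin B as internal control, primary antibodies at 4 °C overnight. Mean ± SD of three independent experiments.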
Background: In western blotting, separated proteins are transferred to a membrane and probed.

Sequence of Transcription factor p65 (Mus musculus) (Q04207 whole entry): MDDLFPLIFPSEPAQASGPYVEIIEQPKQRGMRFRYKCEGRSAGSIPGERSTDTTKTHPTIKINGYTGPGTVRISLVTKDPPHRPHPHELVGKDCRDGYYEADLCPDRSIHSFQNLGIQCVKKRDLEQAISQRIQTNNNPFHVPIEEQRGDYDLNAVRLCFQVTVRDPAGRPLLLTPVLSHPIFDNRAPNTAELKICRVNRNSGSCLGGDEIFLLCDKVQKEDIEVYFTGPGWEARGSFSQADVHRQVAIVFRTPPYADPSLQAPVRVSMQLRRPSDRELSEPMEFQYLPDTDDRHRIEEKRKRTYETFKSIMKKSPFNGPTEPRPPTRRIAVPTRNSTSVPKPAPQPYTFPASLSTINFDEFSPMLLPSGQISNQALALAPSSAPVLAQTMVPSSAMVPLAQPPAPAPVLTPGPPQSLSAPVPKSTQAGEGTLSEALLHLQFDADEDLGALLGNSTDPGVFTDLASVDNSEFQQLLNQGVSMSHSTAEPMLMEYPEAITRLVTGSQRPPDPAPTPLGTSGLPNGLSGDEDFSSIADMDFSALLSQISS

Turning to `COC1=C(C)C(=O)C2=C(O[C@@]3(C=C4[C@H](C(C)C)CC[C@@H](C)[C@H]4CC3)C[C@H]2C(C)C)C1(C)C`, the pIC50 in assay [1] was < 4.30. As for `COC1=C(C)C2=C(C(=O)C1(C)C)[C@H](C(C)C)C[C@@]1(CC[C@@]3(C(C)C)C[C@@H]13)O2` (racemic), the pIC50 in assay [1] is 5.74.

Consider `COC1=C(C)C(=O)C2=C(O[C@@]3(C=C4[C@H](C(C)C)CC[C@@H](C)[C@H]4CC3)C[C@@H]2C(C)C)C1(C)C`, for which the negative logarithm of the IC50 (pIC50) in assay [1] was 4.73. In the case of `COC1=C(C)C(=O)[C@@]2(CC=C(CCC=C(C)C)C[C@H]2C(C)C)C(=O)C1(C)C` (racemic), in assay [1], the pIC50 was 5.68. The same measure, in the same setting: the result for `COC1=C(C)C(=O)C2=C(O[C@]3(C=C4[C@H](C(C)C)CC[C@@H](C)[C@H]4CC3)C[C@@H]2C(C)C)C1(C)C` reads < 4.30; that for `COC1=C(C)C(=O)[C@]2(CC(CCC=C(C)C)=CC[C@H]2C(C)C)C(=O)C1(C)C` (racemic), 5.19; that for `COC1=C(C)C(=O)C2=C(O[C@]3(CC[C@]45[C@H]([C@H](C(C)C)CC[C@H]4C)[C@@H]35)C[C@H]2C(C)C)C1(C)C`, 4.52. On to `CNC(=N)NCCC[C@H](N)C(=O)O` [TILARGININE], for which, in assay [1], the negative logarithm of the IC50 (pIC50) was 4.51. On to `COC1=C(C)C2=C(C(=O)C1(C)C)[C@@H](C(C)C)C[C@]1(CC[C@@]3(C(C)C)C[C@@H]13)O2`, for which, in assay [1], the pIC50 is 6.44. In assay [2], the inhibition result was “inactive”. Moreover, the inhibition result in assay [3] and in assay [4] was “Dose-dependent effect” in each case.

Regarding `COC1=C(C)C(=O)C2=C(O[C@]3(CC[C@@H]4C[C@@H]3C4(C)C)C[C@@H]2C(C)C)C1(C)C`, in assay [1], the pIC50 was 5.43. In the case of `C=C1CC[C@@H]2[C@H](C(C)C)C3=C(O[C@@]2(C)CC[C@@H]2[C@@H]1CC2(C)C)C(C)(C)C(OC)=C(C)C3=O`, the negative-log IC50 (pIC50) in assay [1] is < 4.30. Still for that read-out and setting: the result for `COC1=C(C)C(=O)C2=C(O[C@@]3(CC[C@]45[C@H]([C@H](C(C)C)CC[C@H]4C)[C@@H]35)C[C@@H]2C(C)C)C1(C)C` reads 4.82.
